Legend:
[1] = Dose protecting 50% of the mice from tonic hind limb extension at the time of peak convulsant effect after po administration.; assay type: functional; settings: Mus musculus, Hindlimb
Outline: (§1)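 Phase II quantification in CF1 male mice (ca. 24–34 g), dosing ip or po in 0.5% methylcellulose suspension. ED50 is protection from tonic hind limb extension in MES. TD50 is rotorod neurotoxicity. Both were read at time of peak effect and derived by Litchfield–Wilcoxon with 95% confidence limits.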

[2] = Dose showing neurotoxicity in 50% of the at the time of peak neurotoxic effect in CF1 MICE after ip administration.; assay type: functional; settings: Mus musculus; outline: as §1
[3] = Dose producing neurotoxic effects in 50% of the CF1 mice after intraperitoneal administration.; assay type: ADME; settings: CF1, mouse, in vivo, ip; outline: as §1
[4] = Antiepileptic activity in male CF1 mice 30 min after administration measured in maximum electroshock seizure(MES) test at a dose of 100 mg/kg (no. of animals treated /protected); activity value is 2/3; assay type: functional, Mus musculus
[5] = Antiepileptic activity in male CF1 mice 30 min after administration measured in neurological toxicity (Tox) test at a dose of 100 mg/kg (no. of animals treated /protected); activity value is 0/8; assay type: functional, Mus musculus
[6] = Dose showing neurotoxicity in 50% of the at the time of peak neurotoxic effect in CF1 MICE after po administration.; assay type: toxicity, organism-based; settings: CF1, mouse, in vivo; outline: as §1
[7] = Time of peak anticonvulsant effect in CF1 MICE after po administration.; assay type: functional, Mus musculus
Outline: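 Male CF1 mice (ca. 24–34 g), compound in 0.5% methylcellulose suspension given ip or po; time (h) at which MES protection (against tonic hind limb extension) peaked was recorded and used for ED50 determination.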

[8] = Time of peak neurotoxic effect in CF1 MICE after ip administration.; assay type: ADME, organism-based; settings: mouse, in vivo
Outline: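 Male CF1 mice (ca. 24–34 g), compound ip in 0.5% methylcellulose suspension; neurological deficit assessed by rotorod test, time (h) of peak neurotoxic effect recorded for TD50 determination.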

[9] = Antiepileptic activity in male CF1 mice 30 min after administration measured in neurological toxicity (Tox) test at a dose of 300 mg/kg (no. of animals treated /protected); activity value is 3/4; assay type: functional, Mus musculus
[10] = Antiepileptic activity in male CF1 mice 4 hr after administration measured in subcutaneous pentylenetetrazole (scMet) test at a dose of 100 mg/kg; activity value is 0/1; assay type: functional, Mus musculus
[11] = Antiepileptic activity in male CF1 mice 0.25 hr after oral administration measured in neurological toxicity (Tox) test at a dose of 50 mg/kg (no. of animals treated /protected); activity value is 0/4; assay type: functional, Mus musculus
[12] = Antiepileptic activity in male CF1 mice 0.5 hr after oral administration measured in maximum electroshock seizure(MES) test at a dose of 50 mg/kg (no. of animals treated /protected); activity value is 4/4; assay type: functional, Mus musculus
[13] = Antiepileptic activity in male CF1 mice 0.5 hr after oral administration measured in neurological toxicity (Tox) test at a dose of 50 mg/kg (no. of animals treated /protected); activity value is 0/4; assay type: functional, Mus musculus
[14] = Antiepileptic activity in male CF1 mice 1 hr after oral administration measured in maximum electroshock seizure(MES) test at a dose of 50 mg/kg; activity value is 3/4; assay type: functional, Mus musculus
[15] = Antiepileptic activity in male CF1 mice 1 hr after oral administration measured in neurological toxicity (Tox) test at a dose of 50 mg/kg (no. of animals treated /protected); activity value is 0/4; assay type: functional, Mus musculus
Rattus norvegicus [16] = experiment: Average seizure score for the rat cornea 0.5 hr after peroral administration of 60 mg/kg of compound; assay type: functional; settings: route oral
Outline: (§2)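 Sprague-Dawley rats (85–95 g initial) were kindled with 4 s, 8 mA corneal stimulations (butacaine anesthesia) to 10 consecutive stage 5 seizures. After a vehicle shock and a 2-day shock-free period, test drug was given ip or po and a single shock applied at time of peak effect. Seizures were scored on a modified Racine 0–5 scale. ED50 is the dose reducing severity by 50% (Litchfield–Wilcoxon).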

[17] = Protective index was measured as TD50/MES ED50 in mice on po administration; assay type: ADME, organism-based; settings: mouse, in vivo, read-out: PI
Outline: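 Male CF1 mice (ca. 24–34 g) dosed orally with 0.5% methylcellulose suspension. MES ED50 (protection of 50% from tonic hind limb extension) and rotorod TD50, each determined at time of peak effect by Litchfield and Wilcoxon. PI = TD50/MES ED50.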

Rattus norvegicus [18] = experiment: Per oral dose (75 mg/Kg) reducing rat corneal kindling 0.5 hr after administration.; assay type: functional; outline: as §2
[19] = Antiepileptic activity in male CF1 mice 30 min after administration measured in neurological toxicity (Tox) test at a dose of 300 mg/kg (no. of animals treated /protected); activity value is 4/4; assay type: functional, Mus musculus
[20] = Antiepileptic activity in male CF1 mice 30 min after administration measured in neurological toxicity (Tox) test at a dose of 100 mg/kg (no. of animals treated /protected); activity value is 1/8; assay type: functional, Mus musculus
[21] = Antiepileptic activity in male CF1 mice 4 hr after administration measured in neurological toxicity (Tox) test at a dose of 100 mg/kg (no. of animals treated /protected); activity value is 0/4; assay type: functional, Mus musculus
[22] = Antiepileptic activity in male CF1 mice 4 hr after administration measured in subcutaneous pentylenetetrazole (scMet) test at a dose of 100 mg/kg (no. of animals treated /protected); activity value is 0/1; assay type: functional, Mus musculus
[23] = Antiepileptic activity in male CF1 mice 0.50 hours after oral administration measured in neurological toxicity (Tox) test at a dose of 6 mg/kg (no. of animals treated /protected); activity value is 0/4; assay type: functional, Mus musculus
[24] = Antiepileptic activity in male CF1 mice 0.5 hr after oral administration measured in maximum electroshock seizure(MES) test at a dose of 10 mg/kg (no. of animals treated /protected); activity value is 4/4; assay type: functional, Mus musculus
[25] = Antiepileptic activity in male CF1 mice 1.00 hours after oral administration measured in neurological toxicity (Tox) test at a dose of 6 mg/kg (no. of animals treated /protected); activity value is 0/4; assay type: functional, Mus musculus
[26] = Antiepileptic activity in male CF1 mice 4 hr after oral administration measured in maximum electroshock seizure(MES) test at a dose of 10 mg/kg (no. of animals treated /protected); activity value is 3/4; assay type: functional, Mus musculus
[27] = Antiepileptic activity in male CF1 mice 4 hr after oral administration measured in neurological toxicity (Tox) test at a dose of 10 mg/kg (no. of animals treated /protected); activity value is 0/4; assay type: functional, Mus musculus
Rattus norvegicus [28] = experiment: Average seizure score for the rat cornea 0.5 hr after peroral administration of 20 mg/kg of compound; assay type: functional; settings: route oral; outline: as §2
Rattus norvegicus [29] = experiment: Average seizure score for the rat cornea 0.5 hr after peroral administration of 30 mg/kg of compound; assay type: functional; settings: route oral; outline: as §2
Rattus norvegicus [30] = experiment: Average seizure score for the rat cornea 0.5 hr after peroral administration of 40 mg/kg of compound; assay type: functional; settings: route oral; outline: as §2

In the case of COC(=O)C1C(=O)C=C(NCc2ccccc2)CC1C (stereo not given), the ED50 [1] is reported as 162 mg/kg, the ED50 [2] is reported as > 500 mg/kg and the TD50 [3] is reported as > 500 mg/kg. For the same compound, the Activity [4] was 2, the Activity [5] was 0 and the TD50 [6] was > 500 mg/kg. The TPE [7] was 0.5 h, the TPE [8] was 0.25 h and the Activity [9] was 3. For the same compound, the Activity [10] was 0, the Activity [11] was 0 and the Activity [12] was 4. The Activity [13] was 0, the Activity [14] was 3 and the Activity [15] was 0. For the same compound, the Average seizure score (Rattus norvegicus [16]) was 3, the selectivity ratio [17] was > 3.1 and the Reduction (Rattus norvegicus [18]) was 47%.

Work on COC(=O)C1C(=O)C=C(Nc2ccc(Cl)cc2)CC1C (stereo not given) yielded an Activity [19] of 4, an Activity [20] of 1 and an Activity [21] of 0. It also gave an Activity [22] of 0, an Activity [23] of 0 and an Activity [24] of 4. It also gave an Activity [25] of 0, an Activity [26] of 3 and an Activity [27] of 0. For the same compound, the Average seizure score (Rattus norvegicus [28]) was 3, the Average seizure score (Rattus norvegicus [29]) was 3 and the Average seizure score (Rattus norvegicus [30]) was 2.6.
